According to ChEMBL document CHEMBL2439995, “Synthesis and Evaluation of Quinazolone Derivatives as a New Class of c-KIT G-Quadruplex Binding Ligands” (ACS Med Chem Lett, 2013):
Calls of active or inactive are those of the source. The rule behind the calls is not given here.

Tests used:
MCF7 [1] = test: Binding affinity to full length wild type c-KIT2 G-quadruplex DNA isolated from human MCF7 cells at 5 uM after 48 hrs by dual luciferase reporter gene assay relative to control; format: cell-based
In short: (§1)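 MCF-7 cells transiently transfected with a luciferase plasmid carrying the full-length wild-type c-KIT promoter or its mutant, plus pRL-TK. Cells treated 48 h with compound at 2.5 µM or a range of concentrations. Firefly signal normalized to pRL-TK, expressed relative to untreated cells (100%). Triplicates, three independent experiments, standard error.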

HGC-27 [2] = test: Cytotoxicity against HGC27 cells assessed as cell viability after 48 hrs by MTT assay; format: functional, cell-based; conditions: Homo sapiens, HGC-27, 48 h
HGC-27 [3] = test: Downregulation of c-KIT mRNA expression in HGC27 cells after 24 hrs by RT-PCR analysis relative to control; format: functional, cell-based; conditions: Homo sapiens
In short: (§2)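 HGC-27 gastric carcinoma cells treated 24 h at final 1.25, 2.5 or 5 µM. c-KIT mRNA quantified by RT-PCR against β-actin, relative to control.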

MCF7 [4] = test: Binding affinity to full length wild type c-KIT2 G-quadruplex DNA isolated from human MCF7 cells at 2.5 uM after 48 hrs by dual luciferase reporter gene assay; format: cell-based; in short: as §1
HGC-27 [5] = test: Downregulation of c-KIT mRNA expression in HGC27 cells at 2.5 uM after 24 hrs by RT-PCR analysis relative to control; format: functional, Homo sapiens; in short: as §2
MCF7 [6] = test: Binding affinity to full length wild type c-KIT2 G-quadruplex DNA isolated from human MCF7 cells after 48 hrs by dual luciferase reporter gene assay; format: cell-based; in short: as §1
MCF7 [7] = test: Binding affinity to c-KIT1 mutant G-quadruplex DNA isolated from human MCF7 cells at 5 uM after 48 hrs by dual luciferase reporter gene assay relative to control; format: cell-based; in short: as §1
[8] = Binding affinity to F10T duplex DNA (unknown origin) assessed as change in melting temperature at 5 uM by FRET assay
[9] = Binding affinity to F-c-KIT1-T G-quadruplex DNA (unknown origin) assessed as change in melting temperature at 5 uM by FRET assay
[10] = Binding affinity to duplex DNA (unknown origin) up to 20 uM by surface plasmon resonance method
In short: (§3)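 SPR binding to immobilized c-KIT1 G-quadruplex or duplex DNA, ligand injected at various concentrations, up to 20 µM. KD obtained by global fitting of the kinetic data to a 1:1 Langmuir binding model.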

[11] = Binding affinity to c-KIT1 G-quadruplex DNA (unknown origin) at 25 uM by CD spectrophotometric analysis
In short: (§4)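 Circular dichroism spectra of 5 µM c-KIT1 or c-KIT2 oligonucleotide in 10 mM Tris–HCl, pH 7.2, 100 mM KCl, recorded with and without 25 µM ligand. Bands near 263 nm (positive) and 240 nm (negative) monitored.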

MCF7 [12] = test: Binding affinity to full length wild type c-KIT1 G-quadruplex DNA isolated from human MCF7 cells at 5 uM after 48 hrs by dual luciferase reporter gene assay relative to control; format: cell-based; in short: as §1
MCF7 [13] = test: Binding affinity to c-KIT2 mutant G-quadruplex DNA isolated from human MCF7 cells at 2.5 uM after 48 hrs by dual luciferase reporter gene assay; format: cell-based; in short: as §1
HGC-27 [14] = test: Downregulation of c-KIT mRNA expression in HGC27 cells at 1.25 uM after 24 hrs by RT-PCR analysis relative to control; format: functional, Homo sapiens; in short: as §2
MCF7 [15] = test: Binding affinity to c-KIT1 mutant G-quadruplex DNA isolated from human MCF7 cells at 2.5 uM after 48 hrs by dual luciferase reporter gene assay; format: cell-based; in short: as §1
HGC-27 [16] = test: Downregulation of c-KIT mRNA expression in HGC27 cells at 5 uM after 24 hrs by RT-PCR analysis relative to control; format: functional, Homo sapiens; in short: as §2
MCF7 [17] = test: Binding affinity to full length wild type c-KIT1 G-quadruplex DNA isolated from human MCF7 cells at 2.5 uM after 48 hrs by dual luciferase reporter gene assay; format: cell-based; in short: as §1
[18] = Binding affinity to biotinylated c-KIT1 G-quadruplex DNA (unknown origin) by surface plasmon resonance method; in short: as §3
MCF7 [19] = test: Binding affinity to full length wild type c-KIT1 G-quadruplex DNA isolated from human MCF7 cells after 48 hrs by dual luciferase reporter gene assay; format: cell-based; in short: as §1
[20] = Binding affinity to c-KIT2 G-quadruplex DNA (unknown origin) at 25 uM by CD spectrophotometric analysis; in short: as §4
[21] = Binding affinity to F-c-KIT2-T G-quadruplex DNA (unknown origin) assessed as change in melting temperature at 5 uM by FRET assay
MCF7 [22] = test: Binding affinity to c-KIT2 mutant G-quadruplex DNA isolated from human MCF7 cells at 5 uM after 48 hrs by dual luciferase reporter gene assay relative to control; format: cell-based; in short: as §1

Row | Compound | IC50 (HGC-27 [2]) | inhibition (MCF7 [4]) | ΔTm [8] | ΔTm [9] | Activity [10] | inhibition (MCF7 [13]) | inhibition (MCF7 [15]) | inhibition (MCF7 [17]) | Kd [18] | ΔTm [21] | further results
1 | CCN(CC)CCNC(=O)c1ccc(/C=C/c2nc3cc(N4CCN(C)CC4)c(F)cc3c(=O)n2-c2ccccc2)cc1 | 8.6 µM | Active | 0.4 °C | 13.4 °C | inactive | inactive | inactive | Active | 1.37 µM | 14.3 °C | inhibition (MCF7 [1]): 37%; Activity (HGC-27 [3]): Dose-dependent effect; Activity (HGC-27 [5]): 10.4%; inhibition (MCF7 [6]): Dose-dependent effect; inhibition (MCF7 [7]): 20%; Activity [11]: Active; inhibition (MCF7 [12]): 37%; Activity (HGC-27 [14]): 5.7%; Activity (HGC-27 [16]): 35.7%; inhibition (MCF7 [19]): Dose-dependent effect; Activity [20]: Active; inhibition (MCF7 [22]): 20%
2 | CN(C)CCNC(=O)c1ccc(/C=C/c2nc3cc(N4CCN(C)CC4)c(F)cc3c(=O)n2-c2ccccc2)cc1 | 21.2 µM | Active | 0.5 °C | 15.1 °C | inactive | inactive | inactive | Active | 1.16 µM | 15.9 °C | –
3 | CN1CCN(c2cc3nc(/C=C/c4ccc(C(=O)NCCN5CCCC5)cc4)n(-c4ccccc4)c(=O)c3cc2F)CC1 | 17.2 µM | Active | 0.4 °C | 12.3 °C | inactive | inactive | inactive | Active | 15.7 µM | 13.4 °C | –
4 | CCN(CC)CC(=O)Nc1ccc(/C=C/c2nc3cc(N4CCN(C)CC4)c(F)cc3c(=O)n2-c2ccccc2)cc1 | 18.4 µM | Active | 0 °C | 5.5 °C | – | inactive | inactive | Active | – | 7.8 °C | –
5 | CN1CCN(c2cc3nc(/C=C/c4ccc(C(=O)NCCCN5CCCC5)cc4)n(-c4ccccc4)c(=O)c3cc2F)CC1 | 12.3 µM | Active | 0.4 °C | 15.9 °C | inactive | inactive | inactive | Active | 1.99 µM | 16.8 °C | –
6 | CN1CCN(c2cc3nc(/C=C/c4ccc(NC(=O)CN5CCCC5)cc4)n(-c4ccccc4)c(=O)c3cc2F)CC1 | 2.3 µM | Active | 0 °C | 6.4 °C | inactive | inactive | inactive | Active | 0.784 µM | 9.4 °C | –
7 | CN1CCN(c2cc3nc(/C=C/c4ccc(NC(=O)CCN5CCCCC5)cc4)n(-c4ccccc4)c(=O)c3cc2F)CC1 | 8.2 µM | Active | 0 °C | 10.7 °C | inactive | inactive | inactive | Active | 0.916 µM | 12.6 °C | –
8 | CN1CCN(c2cc3nc(/C=C/c4ccc(NC(=O)CN5CCCCC5)cc4)n(-c4ccccc4)c(=O)c3cc2F)CC1 | 1.3 µM | Active | 0.1 °C | 4.2 °C | – | inactive | inactive | Active | – | 7.5 °C | –
9 | Cc1ccc(NC(=O)c2ccc(CN3CCN(C)CC3)cc2)cc1Nc1nccc(-c2cccnc2)n1 [IMATINIB] | 3.8 µM | – | – | – | – | – | – | – | – | – | –
10 | CN1CCN(c2cc3nc(/C=C/c4ccc(NC(=O)CCN5CCCC5)cc4)n(-c4ccccc4)c(=O)c3cc2F)CC1 | 13.4 µM | Active | 0 °C | 11.3 °C | inactive | inactive | inactive | Active | 1.88 µM | 12.4 °C | –
11 | CCN(CC)CCC(=O)Nc1ccc(/C=C/c2nc3cc(N4CCN(C)CC4)c(F)cc3c(=O)n2-c2ccccc2)cc1 | 6.8 µM | Active | 0 °C | 11.1 °C | inactive | inactive | inactive | Active | 0.612 µM | 13.6 °C | inhibition (MCF7 [1]): 45%; Activity (HGC-27 [3]): Dose-dependent effect; Activity (HGC-27 [5]): 22.8%; inhibition (MCF7 [6]): Dose-dependent effect; inhibition (MCF7 [7]): 22%; Activity [11]: Active; inhibition (MCF7 [12]): 45%; Activity (HGC-27 [14]): 4.9%; Activity (HGC-27 [16]): 52.5%; inhibition (MCF7 [19]): Dose-dependent effect; Activity [20]: Active; inhibition (MCF7 [22]): 22%
